One block for each compound: values may come before it. The source made the active and inactive calls. The rule behind the calls is not given here.
How the values were obtained:
HL-60 [1] = test: Antiproliferative activity against human HL60 cells after 48 hrs by trypan blue method; type: functional, cell-based; conditions: HL-60, 48 h
Summary of the method: (§1)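 Growth inhibition read by counting cells with an automatic cell counter after 48 h of compound exposure. IC50 is the concentration inhibiting 50% of cell growth.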

K562 [2] = test: Antiproliferative activity against human K562 cells after 48 hrs by trypan blue method; type: functional, cell-based; conditions: K562, 48 h; summary of the method: as §1
K562 [3] = test: Cell cycle arrest in human K562 cells by accumulation at G1 phase at 30 uM after 48 hrs using propidium iodide staining by FACS; type: functional
Summary of the method: (§2)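 K562 cells treated for 24, 48 or 72 h. Cells stained with propidium iodide and cell-cycle phase distribution analysed by flow cytometry against untreated cells. The sub-G0–G1 peak was taken as apoptotic.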

K562 [4] = test: Induction of apoptosis in human K562 cells assessed as morphological changes after 48 hrs by annexin V assay; type: functional, cell-based; conditions: K562, 48 h
Summary of the method: (§3)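 HL60 or K562 cells treated for 48 h. Apoptosis scored by morphological assay and annexin V test. AC50 is the concentration inducing apoptosis in 50% of cells.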

K562 [5] = test: Cell cycle arrest in human K562 cells by accumulation at G1 phase at 30 uM after 24 hrs using propidium iodide staining by FACS; type: functional; summary of the method: as §2
K562 [6] = test: Cell cycle arrest in human K562 cells by accumulation at G2/M phase at 30 uM after 48 hrs using propidium iodide staining by FACS; type: functional; summary of the method: as §2
K562 [7] = test: Cell cycle arrest in human K562 cells by accumulation at sub-G1 (apoptotic) phase at 30 uM after 24 hrs using propidium iodide staining by FACS; type: functional; summary of the method: as §2
K562 [8] = test: Cell cycle arrest in human K562 cells by accumulation at sub-G1 (apoptotic) phase at 30 uM after 72 hrs using propidium iodide staining by FACS; type: functional; summary of the method: as §2
K562 [9] = test: Cell cycle arrest in human K562 cells by accumulation at sub-G1 (apoptotic) phase at 30 uM after 48 hrs using propidium iodide staining by FACS; type: functional; summary of the method: as §2
HL-60 [10] = test: Induction of apoptosis in human HL60 cells assessed as induction of cell differentiation marker CD11c expression at 10 uM after 120 hrs by flow cytometry; type: functional, cell-based
Summary of the method: (§4)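 HL60 or K562 cells exposed to 10 μM compound or no compound (control) for 120 h (5 days). Surface CD11c and CD61 read by flow cytometry with PE- or FITC-conjugated monoclonal antibodies. Treated cells compared with untreated cells.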

K562 [11] = test: Cell cycle arrest in human K562 cells by accumulation at G1 phase at 30 uM after 72 hrs using propidium iodide staining by FACS; type: functional; summary of the method: as §2
K562 [12] = test: Cell cycle arrest in human K562 cells by accumulation at S phase at 30 uM after 72 hrs using propidium iodide staining by FACS; type: functional; summary of the method: as §2
K562 [13] = test: Induction of apoptosis in human K562 cells assessed as induction of cell differentiation marker CD11c expression at 10 uM after 120 hrs by flow cytometry; type: functional, cell-based; summary of the method: as §4
K562 [14] = test: Induction of apoptosis in human K562 cells assessed as decrease in Bcl-2 expression at 30 uM after 24 hrs by flow cytometry; type: functional; parameters: scale not given: the % may be the effect or the level left
Summary of the method: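 K562 cells cultured 24 h with compound at 30 μM or without (control). Intracellular Bcl-2 read by flow cytometry after staining with FITC-conjugated anti-Bcl-2 monoclonal antibody. Treated histograms compared with control histograms.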

K562 [15] = test: Cell cycle arrest in human K562 cells by accumulation at G2/M phase at 30 uM after 72 hrs using propidium iodide staining by FACS; type: functional; summary of the method: as §2
HL-60 [16] = test: Induction of apoptosis in human HL60 cells assessed as morphological changes after 48 hrs by annexin V assay; type: functional, cell-based; conditions: HL-60, 48 h; summary of the method: as §3
K562 [17] = test: Cell cycle arrest in human K562 cells by accumulation at G2/M phase at 30 uM after 24 hrs using propidium iodide staining by FACS; type: functional; summary of the method: as §2
[18] = Cytotoxicity against human lymphocytes after 48 hrs by trypan blue method; type: cell-based; conditions: Lymphocyte; summary of the method: as §1
HL-60 [19] = test: Induction of apoptosis in human HL60 cells assessed as induction of cell differentiation marker CD61 expression at 10 uM after 120 hrs by flow cytometry; type: functional, cell-based; summary of the method: as §4
K562 [20] = test: Cell cycle arrest in human K562 cells by accumulation at S phase at 30 uM after 48 hrs using propidium iodide staining by FACS; type: functional; summary of the method: as §2
K562 [21] = test: Induction of apoptosis in human K562 cells assessed as induction of cell differentiation marker CD61 expression at 10 uM after 120 hrs by flow cytometry; type: functional, cell-based; summary of the method: as §4
K562 [22] = test: Cell cycle arrest in human K562 cells by accumulation at S phase at 30 uM after 24 hrs using propidium iodide staining by FACS; type: functional; summary of the method: as §2

Compound: O=C1C[C@H](c2ccc(O)cc2)C2(C(=O)c3ccccc3C2=O)[C@H](c2ccccc2)C1
IC50 (HL-60 [1]): 23 µM
IC50 (K562 [2]): 25 µM

Compound: O=C1C[C@H](c2cnc[nH]2)C2(C(=O)c3ccccc3C2=O)[C@H](c2ccc(O)cc2)C1
IC50 (HL-60 [1]): 86 µM
IC50 (K562 [2]): 95 µM

Compound: O=C1C[C@H](c2ccc(-c3ccc(CO)cc3)cc2)C2(C(=O)c3ccccc3C2=O)[C@H](c2ccccc2)C1
Activity (K562 [3]): 48%
AC50 (K562 [4]): 80 µM
Activity (K562 [5]): 47%
Activity (K562 [6]): 22%
Activity (K562 [7]): 4%
Activity (K562 [8]): 11%
Activity (K562 [9]): 6%
IC50 (HL-60 [1]): 6 µM
Activity (HL-60 [10]): Active
Activity (K562 [11]): 48%
IC50 (K562 [2]): 14 µM
Activity (K562 [12]): 32%
Activity (K562 [13]): inactive
Activity (K562 [14]): 4.3%
Activity (K562 [15]): 20%
AC50 (HL-60 [16]; read-out: AC50): 12 µM
Activity (K562 [17]): 19%
IC50 ([18]; read-out: IC50): 286 µM
Activity (HL-60 [19]): Active
Activity (K562 [20]): 30%
Activity (K562 [21]): inactive
Activity (K562 [22]): 34%

Compound: COc1ccc(-c2ccc([C@H]3CC(=O)C[C@@H](c4ccccc4)C34C(=O)c3ccccc3C4=O)cc2)cc1
IC50 (HL-60 [1]): > 100 µM
IC50 (K562 [2]): > 100 µM

Compound: Oc1ccc(-c2ccc(-c3cc(O)cc(O)c3)cc2)cc1
AC50 (K562 [4]): 75 µM
IC50 (K562 [2]): 20 µM

Further lines, with some results ahead:

IC50 (HL-60 [1]): 20 µM
IC50 (K562 [2]): 38 µM
Compound: CC1(C)OC(=O)C2(C(=O)O1)[C@@H](c1ccc(-c3ccc(CO)cc3)cc1)CC(=O)C[C@H]2c1ccccc1

IC50 (HL-60 [1]): 62 µM
IC50 (K562 [2]): > 100 µM
Compound: CC1(C)OC(=O)C2(C(=O)O1)[C@@H](c1c[nH]c3ccccc13)CC(=O)C[C@H]2c1ccccc1

IC50 (HL-60 [1]): 8 µM
IC50 (K562 [2]): 9 µM
Compound: CC1(C)OC(=O)C2(C(=O)O1)[C@@H](c1ccc(-c3ccc(O)cc3)cc1)CC(=O)C[C@H]2c1ccccc1
Activity (K562 [3]): 39%
AC50 (K562 [4]): 33 µM
Activity (K562 [5]): 46%
Activity (K562 [6]): 9%
Activity (K562 [7]): 7%
Activity (K562 [8]): 47%
Activity (K562 [9]): 46%
Activity (K562 [11]): 37%
Activity (K562 [12]): 54%
Activity (K562 [14]): 31.2%
Activity (K562 [15]): 9%
AC50 (HL-60 [16]): 16 µM
Activity (K562 [17]): 11%
IC50 [18]: 172 µM
Activity (K562 [20]): 52%
Activity (K562 [22]): 43%

From ChEMBL document CHEMBL1155236, “Identification of biphenyl-based hybrid molecules able to decrease the intracellular level of Bcl-2 protein in Bcl-2 overexpressing leukemia cells” (J Med Chem, 2009)
